Measurements as given in ChEMBL document CHEMBL5523707, “Novel Inhibitory Site Revealed by XAP044 Mode of Action on the Metabotropic Glutamate 7 Receptor Venus Flytrap Domain” (J Med Chem, 2024).
Values belong to the compound of their own block, whether it stands above or below them. Active and inactive are the calls of the source. The rule behind the calls is not given here.

Columns and labels:
[1] = molecular target: Metabotropic glutamate receptor 7 (Rattus norvegicus) (UniProt P35400); test: Antagonist activity against LSP4-202-induced rat mGlu7 activation transfected in HEK293 cells co-transfected with chimeric Gqi9 assessed as decrease in LSP4-202 potency by measuring LSP4-202 maximum efficacy at 30 to 100 uM incubated for 24 hrs by IP-one HTRF assay relative to control; type: functional, cell-based; settings: filed as antagonist, dose 30-100 µM
Chain of Metabotropic glutamate receptor 7 (Rattus norvegicus) (P35400 whole entry): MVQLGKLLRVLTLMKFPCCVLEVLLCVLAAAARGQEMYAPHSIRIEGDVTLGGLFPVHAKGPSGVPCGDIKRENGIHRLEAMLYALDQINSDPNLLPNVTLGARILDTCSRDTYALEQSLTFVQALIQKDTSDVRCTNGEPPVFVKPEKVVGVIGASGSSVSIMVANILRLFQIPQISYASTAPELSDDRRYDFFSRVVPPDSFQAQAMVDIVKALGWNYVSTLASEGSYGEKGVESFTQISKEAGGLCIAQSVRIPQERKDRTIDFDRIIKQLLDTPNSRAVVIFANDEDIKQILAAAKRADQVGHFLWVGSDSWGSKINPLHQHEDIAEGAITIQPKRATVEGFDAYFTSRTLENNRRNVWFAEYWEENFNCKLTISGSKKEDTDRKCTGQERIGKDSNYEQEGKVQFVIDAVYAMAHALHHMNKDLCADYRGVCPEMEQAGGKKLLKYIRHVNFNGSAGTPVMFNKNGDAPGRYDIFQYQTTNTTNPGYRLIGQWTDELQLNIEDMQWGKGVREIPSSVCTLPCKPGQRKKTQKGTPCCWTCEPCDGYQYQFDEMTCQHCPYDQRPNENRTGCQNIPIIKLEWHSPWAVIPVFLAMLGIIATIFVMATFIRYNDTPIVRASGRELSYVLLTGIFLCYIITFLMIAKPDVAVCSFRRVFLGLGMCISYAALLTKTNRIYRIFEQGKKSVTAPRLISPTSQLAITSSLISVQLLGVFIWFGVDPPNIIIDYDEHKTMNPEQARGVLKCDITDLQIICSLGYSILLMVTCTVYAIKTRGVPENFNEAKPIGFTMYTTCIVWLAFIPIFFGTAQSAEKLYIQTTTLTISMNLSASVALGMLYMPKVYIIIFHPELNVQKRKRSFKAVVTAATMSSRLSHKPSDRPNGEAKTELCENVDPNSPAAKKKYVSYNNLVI
In short: (§1)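 IP-One HTRF IP1 read-out in HEK293 transiently expressing rat mGlu7 plus chimeric Gqα9, 24 h after electroporation. LSP4-2022 concentration-response was tested with derivatives at 30 or 100 µM. Gives pEC50, pEC50/pEC50 control ratio, and max as % of LSP4-2022 maximal effect over basal. Triplicates, n independent experiments; paired t-test.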

Rattus norvegicus [2] = species: Rattus norvegicus; test: Ratio of pEC50 for antagonist activity against LSP4-202-induced rat mGlu7 activation transfected in HEK293 cells co-transfected with chimeric Gqi9 assessed as decrease in LSP4-202 potency to pEC50 for LSP4-202-induced rat mGlu7 activation transfected in HEK293 cells co-transfected with chimeric Gqi9; type: cell-based; in short: as §1
[3] = molecular target: Metabotropic glutamate receptor 7 (Rattus norvegicus) (UniProt P35400); test: Antagonist activity against LSP4-202-induced rat mGlu7 activation transfected in HEK293 cells co-transfected with chimeric Gqi9 assessed as decrease in LSP4-202 potency by measuring LSP4-202 pEC50 incubated for 24 hrs by IP-one HTRF assay; type: functional, cell-based; in short: as §1
[4] = molecular target: Metabotropic glutamate receptor 7 (Rattus norvegicus, UniProt P35400, N74K); test: Agonist activity at rat mGlu7 N74K mutant
Chain of Metabotropic glutamate receptor 7 (Rattus norvegicus, UniProt P35400, N74K) (P35400 35-915 N74K limits assumed): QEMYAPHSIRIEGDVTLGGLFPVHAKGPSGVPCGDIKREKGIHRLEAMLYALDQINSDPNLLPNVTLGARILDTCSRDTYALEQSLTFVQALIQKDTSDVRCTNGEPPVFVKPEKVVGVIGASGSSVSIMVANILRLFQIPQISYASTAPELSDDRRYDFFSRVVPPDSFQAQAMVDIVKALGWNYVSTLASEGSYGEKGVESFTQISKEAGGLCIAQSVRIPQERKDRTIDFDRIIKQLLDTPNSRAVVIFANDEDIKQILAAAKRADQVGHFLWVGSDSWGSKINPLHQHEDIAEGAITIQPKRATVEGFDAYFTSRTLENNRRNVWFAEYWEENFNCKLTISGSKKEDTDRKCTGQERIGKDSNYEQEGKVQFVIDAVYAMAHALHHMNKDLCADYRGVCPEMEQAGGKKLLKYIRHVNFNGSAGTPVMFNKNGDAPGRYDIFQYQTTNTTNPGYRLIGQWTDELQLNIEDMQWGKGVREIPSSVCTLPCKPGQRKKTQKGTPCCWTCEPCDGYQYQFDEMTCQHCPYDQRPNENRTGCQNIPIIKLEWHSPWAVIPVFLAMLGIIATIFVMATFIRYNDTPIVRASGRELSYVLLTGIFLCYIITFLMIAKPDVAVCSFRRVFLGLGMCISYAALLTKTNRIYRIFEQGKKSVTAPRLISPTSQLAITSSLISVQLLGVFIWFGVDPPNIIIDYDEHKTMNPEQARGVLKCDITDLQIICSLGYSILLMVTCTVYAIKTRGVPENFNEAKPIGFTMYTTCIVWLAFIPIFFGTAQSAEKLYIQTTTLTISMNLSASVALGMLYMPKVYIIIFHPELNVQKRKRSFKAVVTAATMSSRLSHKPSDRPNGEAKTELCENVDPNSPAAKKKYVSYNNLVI

[5] = molecular target: Metabotropic glutamate receptor 4 (Rattus norvegicus, UniProt P31423, R60A); test: Agonist activity against rat mGlu4 R60A mutant
Chain of Metabotropic glutamate receptor 4 (Rattus norvegicus, UniProt P31423, R60A) (P31423 33-912 R60A limits assumed): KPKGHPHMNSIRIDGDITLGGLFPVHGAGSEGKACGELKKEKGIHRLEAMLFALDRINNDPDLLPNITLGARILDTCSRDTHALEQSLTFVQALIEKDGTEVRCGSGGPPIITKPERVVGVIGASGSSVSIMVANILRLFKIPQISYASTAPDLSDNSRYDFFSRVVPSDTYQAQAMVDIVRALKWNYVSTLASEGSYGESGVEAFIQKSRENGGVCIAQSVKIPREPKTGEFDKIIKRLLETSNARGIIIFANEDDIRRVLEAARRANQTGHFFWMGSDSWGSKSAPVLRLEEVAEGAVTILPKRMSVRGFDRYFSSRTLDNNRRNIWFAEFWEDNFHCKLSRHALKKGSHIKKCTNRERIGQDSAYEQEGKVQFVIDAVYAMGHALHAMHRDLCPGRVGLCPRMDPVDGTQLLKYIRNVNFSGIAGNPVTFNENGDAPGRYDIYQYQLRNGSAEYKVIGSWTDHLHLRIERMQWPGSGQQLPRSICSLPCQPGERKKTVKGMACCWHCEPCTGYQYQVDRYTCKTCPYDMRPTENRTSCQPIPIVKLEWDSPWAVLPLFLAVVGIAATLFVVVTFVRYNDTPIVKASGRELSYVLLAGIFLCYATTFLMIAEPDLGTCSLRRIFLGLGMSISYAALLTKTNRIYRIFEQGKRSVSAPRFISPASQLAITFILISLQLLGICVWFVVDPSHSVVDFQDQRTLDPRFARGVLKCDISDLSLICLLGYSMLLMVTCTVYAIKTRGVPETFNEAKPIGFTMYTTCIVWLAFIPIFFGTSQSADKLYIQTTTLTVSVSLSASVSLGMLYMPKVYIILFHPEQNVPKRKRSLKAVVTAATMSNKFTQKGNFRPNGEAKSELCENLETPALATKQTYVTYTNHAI

[6] = molecular target: T1, Metabotropic glutamate receptor 7 (Rattus norvegicus, UniProt P35400); test: Agonist activity at wild type rat mGlu7; type: functional
T1 sequence (P35400 whole entry): as the sequence (P35400 whole entry) above
In short: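 HEK293 cells were transiently transfected by electroporation with rat mGlu7 plasmid plus chimeric Gqα9 to couple to phospholipase C. They were grown in DMEM with 10% FBS on polyornithine-coated wells at 150 000 cells/well.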

[7] = molecular target: Metabotropic glutamate receptor 4 (Rattus norvegicus, UniProt P31423, S160A); test: Agonist activity against rat mGlu4 S160A mutant
Chain of Metabotropic glutamate receptor 4 (Rattus norvegicus, UniProt P31423, S160A) (P31423 33-912 S160A limits assumed): as the sequence (P31423 33-912 R60A limits assumed) above, with A28R, S128A counted along it

[8] = molecular target: Metabotropic glutamate receptor 7 (Rattus norvegicus, UniProt P35400, N74A); test: Agonist activity at rat mGlu7 N74A mutant
Chain of Metabotropic glutamate receptor 7 (Rattus norvegicus, UniProt P35400, N74A) (P35400 35-915 N74A limits assumed): as the sequence (P35400 35-915 N74K limits assumed) above, with K40A counted along it

[9] = Agonist activity at rat mGlu7 D314A mutant
[10] = molecular target: Metabotropic glutamate receptor 7 (Rattus norvegicus, UniProt P35400, K60A); test: Agonist activity at rat mGlu7 K60A mutant
Chain of Metabotropic glutamate receptor 7 (Rattus norvegicus, UniProt P35400, K60A) (P35400 35-915 K60A limits assumed): as the sequence (P35400 35-915 N74K limits assumed) above, with K26A, K40N counted along it

[11] = molecular target: Metabotropic glutamate receptor 4 (Rattus norvegicus, UniProt P31423, S160D); test: Agonist activity against rat mGlu4 S160D mutant
Chain of Metabotropic glutamate receptor 4 (Rattus norvegicus, UniProt P31423, S160D) (P31423 33-912 S160D limits assumed): as the sequence (P31423 33-912 R60A limits assumed) above, with A28R, S128D counted along it

[12] = molecular target: Metabotropic glutamate receptor 4 (Rattus norvegicus, UniProt P31423); test: Agonist activity against wild type rat mGlu4; type: functional
Chain of Metabotropic glutamate receptor 4 (Rattus norvegicus, UniProt P31423) (P31423 whole entry): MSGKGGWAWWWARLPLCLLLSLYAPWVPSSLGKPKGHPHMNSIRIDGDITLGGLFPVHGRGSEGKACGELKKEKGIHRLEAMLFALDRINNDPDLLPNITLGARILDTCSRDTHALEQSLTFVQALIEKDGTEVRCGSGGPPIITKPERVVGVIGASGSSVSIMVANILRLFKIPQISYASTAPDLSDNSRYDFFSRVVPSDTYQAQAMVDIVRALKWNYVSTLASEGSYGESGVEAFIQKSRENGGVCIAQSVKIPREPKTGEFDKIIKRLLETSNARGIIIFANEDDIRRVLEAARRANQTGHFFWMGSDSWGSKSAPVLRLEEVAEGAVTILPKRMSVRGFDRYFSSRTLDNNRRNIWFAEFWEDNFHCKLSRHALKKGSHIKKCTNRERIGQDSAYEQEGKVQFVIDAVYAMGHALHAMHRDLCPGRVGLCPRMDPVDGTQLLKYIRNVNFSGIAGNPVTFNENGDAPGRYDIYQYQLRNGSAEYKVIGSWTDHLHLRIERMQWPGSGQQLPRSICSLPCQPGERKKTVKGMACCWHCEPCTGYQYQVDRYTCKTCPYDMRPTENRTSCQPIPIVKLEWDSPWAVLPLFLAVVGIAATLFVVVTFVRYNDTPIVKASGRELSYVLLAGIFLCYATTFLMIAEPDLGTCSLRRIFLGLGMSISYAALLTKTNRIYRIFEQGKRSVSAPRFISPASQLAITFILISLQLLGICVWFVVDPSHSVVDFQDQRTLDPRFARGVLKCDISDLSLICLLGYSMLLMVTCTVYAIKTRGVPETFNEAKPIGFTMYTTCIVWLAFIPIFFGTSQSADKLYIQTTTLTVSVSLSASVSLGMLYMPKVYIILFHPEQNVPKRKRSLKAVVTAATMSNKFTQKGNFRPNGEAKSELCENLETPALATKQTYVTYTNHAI

[13] = molecular target: Metabotropic glutamate receptor 4 (Rattus norvegicus, UniProt P31423, R258A); test: Agonist activity at rat mGlu4 R258A mutant
Chain of Metabotropic glutamate receptor 4 (Rattus norvegicus, UniProt P31423, R258A) (P31423 33-912 R258A limits assumed): as the sequence (P31423 33-912 R60A limits assumed) above, with A28R, R226A counted along it

[14] = Agonist activity at rat mGlu7 Q258R/D262/R263 mutant
[15] = Agonist activity at rat mGlu7 S229A mutant
[16] = Agonist activity at rat mGlu4 R258Q/D262/R263 mutant
[17] = Agonist activity at rat mGlu4 loop beta-10-alpha7 region
[18] = Agonist activity at rat mGlu7 loop beta10-alpha7 region
[19] = molecular target: Metabotropic glutamate receptor 4 (Rattus norvegicus, UniProt P31423, K74A); test: Agonist activity against rat mGlu4 K74A mutant
Chain of Metabotropic glutamate receptor 4 (Rattus norvegicus, UniProt P31423, K74A) (P31423 33-912 K74A limits assumed): as the sequence (P31423 33-912 R60A limits assumed) above, with A28R, K42A counted along it

[20] = molecular target: Metabotropic glutamate receptor 7 (Rattus norvegicus) (UniProt P35400); test: Competitive antagonist activity against rat mGlu7 receptor assessed as decrease in LSP4-202 effect at 0.3 to 30 uM by Schild plot analysis; settings: filed as antagonist, dose 0.3-30 µM
In short: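 Schild analysis used the shift of LSP4-2022 concentration-response curves in IP-One IP1 assays. Cells were HEK293 co-transfected with rat mGlu7 and Gqα9. Data are means ± sem of 3 to 11 experiments run in triplicates.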

[21] = molecular target: T1, Metabotropic glutamate receptor 7; test: Antagonist activity against rat mGlu7 activation transfected in HEK293 cells co-transfected with chimeric Gqi9 incubated for 24 hrs in presence of LSP4-2022 by IP-one HTRF assay; type: functional, cell-based
In short: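 Inhibition curves were run with increasing inhibitor concentrations against IP1 production by 30 µM LSP4-2022. Rat mGlu7 was co-expressed with Gqα9 in HEK293 and assayed 24 h post-transfection with IP-One HTRF. IC50/pIC50 are means ± sem of independent experiments in triplicates. pIC50 compared to reference by unpaired t-test.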

Rattus norvegicus [22] = species: Rattus norvegicus; test: Ratio of pEC50 for antagonist activity against LSP4-202 induced rat mGlu7 S229A mutant assessed as decrease in LSP4-202 potency by measuring LSP4-202 pEC50 at 100 uM to pEC50 for LSP4-202-induced rat mGlu7 S229A mutant
[23] = Antagonist activity against LSP4-202-induced rat mGlu7 […] mutant assessed as decrease in LSP4-202 potency by measuring LSP4-202 pEC50 at 30 uM
Rattus norvegicus [24] = species: Rattus norvegicus; test: Ratio of pEC50 for antagonist activity against LSP4-202 induced wild type rat mGlu7 assessed as decrease in LSP4-202 potency by measuring LSP4-202 pEC50 at 10 uM to pEC50 for LSP4-202-induced wild type rat mGlu7
Rattus norvegicus [25] = species: Rattus norvegicus; test: Ratio of pEC50 for antagonist activity against LSP4-202 induced rat mGlu7 S229A mutant assessed as decrease in LSP4-202 potency by measuring LSP4-202 pEC50 at 30 uM to pEC50 for LSP4-202-induced rat mGlu7 S229A mutant
[26] = Antagonist activity against LSP4-202-induced rat mGlu7 […] mutant assessed as decrease in LSP4-202 potency by measuring LSP4-202 pEC50 at 10 uM
Rattus norvegicus [27] = species: Rattus norvegicus; test: Ratio of pEC50 for antagonist activity against LSP4-202 induced rat mGlu7 S229A mutant assessed as decrease in LSP4-202 potency by measuring LSP4-202 pEC50 at 10 uM to pEC50 for LSP4-202-induced rat mGlu7 S229A mutant
Rattus norvegicus [28] = species: Rattus norvegicus; test: Ratio of pEC50 for antagonist activity against LSP4-202 induced wild type rat mGlu7 assessed as decrease in LSP4-202 potency by measuring LSP4-202 pEC50 at 30 uM to pEC50 for LSP4-202-induced wild type rat mGlu7
[29] = Antagonist activity against LSP4-202-induced rat mGlu7 […] mutant assessed as decrease in LSP4-202 potency by measuring LSP4-202 pEC50 at 100 uM
Rattus norvegicus [30] = species: Rattus norvegicus; test: Ratio of pEC50 for antagonist activity against LSP4-202 induced wild type rat mGlu7 assessed as decrease in LSP4-202 potency by measuring LSP4-202 pEC50 at 3 uM to pEC50 for LSP4-202-induced wild type rat mGlu7

- Emax [1]: 92.6%
Compound: N#Cc1ccc(OCC(=O)c2ccc(O)cc2)cc1
- Ratio (Rattus norvegicus [2]): 0.89

- inhibition [3]: inactive
Compound: O=c1c2ccc(F)cc2oc2c1oc1ccc(I)cc12

- Emax [1]: 98.3%
Compound: Cc1cc(I)ccc1OCC(=O)c1ccc(O)cc1
- Ratio (Rattus norvegicus [2]): 0.97

- Emax [1]: 89.2%
Compound: NS(=O)(=O)c1ccc(OCC(=O)c2ccc(O)cc2)cc1
- Ratio (Rattus norvegicus [2]): 1.06

- inhibition [3]: inactive
Compound: COc1ccc2c(=O)c3oc4ccc(I)cc4c3oc2c1

- Emax [1]: 80.4%
Compound: COc1ccc(C(=O)COc2ccc(I)cc2)cc1OC
- Ratio (Rattus norvegicus [2]): 1.05

- Emax [1]: 97.5%
Compound: Cc1cc(OCC(=O)c2ccc(O)cc2)ccc1I
- Ratio (Rattus norvegicus [2]): 0.96

Compound: N[C@@H](CCP(=O)(O)O)C(=O)O
- EC50 [4]: 10.5 µM
- EC50 [5]: 1.16 µM
- EC50 [6]: > 100 µM
- EC50 [7]: 2.66 µM
- EC50 [8]: > 100 µM
- EC50 [9]: > 1000 µM
- EC50 [10]: 1980 µM
- EC50 [11]: 12.3 µM
- EC50 [12]: 0.343 µM
- EC50 [13]: 1.87 µM
- EC50 [14]: > 100 µM
- EC50 [15]: 182 µM
- EC50 [16]: 11.1 µM
- EC50 [17]: 0.505 µM
- EC50 [18]: 45 µM
- EC50 [19]: 0.23 µM

- Emax [1]: 85.2%
Compound: COc1ccc(C(=O)COc2ccc([N+](=O)[O-])cc2)cc1
- Ratio (Rattus norvegicus [2]): 0.95

- Emax [1]: 97.6%
Compound: COc1ccc(OCC(=O)c2ccc(O)cc2)cc1
- Ratio (Rattus norvegicus [2]): 0.96

- Emax [1]: 89.4%
Compound: COc1ccc(C(=O)COc2ccc(C#N)cc2)cc1
- Ratio (Rattus norvegicus [2]): 0.95

- Emax [1]: 98.5%
Compound: O=C(COc1ccc(Cl)cc1)c1ccc(O)cc1
- Ratio (Rattus norvegicus [2]): 0.83

- Emax [1]: 93.3%
Compound: O=C(COc1ccc(Br)cc1Cl)c1ccc(O)cc1
- Ratio (Rattus norvegicus [2]): 0.95

- Emax [1]: 96.6%
Compound: COc1ccc(C(=O)COc2ccc(C(F)(F)F)cc2)cc1
- Ratio (Rattus norvegicus [2]): 0.97

- inhibition [3]: inactive
Compound: O=c1c2ccc(O)cc2oc2c1oc1ccc(I)cc12

- Emax [1]: 98.6%
Compound: O=C(O)c1ccc(OCC(=O)c2ccc(O)cc2)cc1
- Ratio (Rattus norvegicus [2]): 1.07

- Emax [1]: 92.3%
Compound: O=C(COc1ccc(Cl)cc1Cl)c1ccc(O)cc1
- Ratio (Rattus norvegicus [2]): 0.94

- inhibition [3]: inactive
Compound: O=c1c2ccc(O)cc2oc2c1oc1cc(I)ccc12

- Activity [20]: Active
- IC50 ([21]; read-out: IC50): 1.25 µM
- IC50 ([21]; read-out: pIC50 (converted)): 1.15 µM
Compound: O=C(COc1ccc(Br)cc1F)c1cc(F)c(O)c(F)c1
- Ratio (Rattus norvegicus [2]): < 0.6

- inhibition [3]: inactive
Compound: O=c1c2ccccc2oc2c1oc1ccc(Br)cc12

- Emax [1]: 93.6%
Compound: COc1ccc(C(=O)COc2ccc(I)cc2)cc1
- Ratio (Rattus norvegicus [2]): 0.97

- inhibition [3]: inactive
Compound: O=c1c2ccccc2oc2c1oc1ccc(Cl)cc12

- Ratio (Rattus norvegicus [22]): 0.95
- EC50 [23]: 35.7 µM
- pEC50 [23]: 4.53
- Activity [20]: Active
- Ratio (Rattus norvegicus [24]): 0.85
- Ratio (Rattus norvegicus [25]): 0.93
- IC50 ([21]; read-out: IC50): 3.44 µM
- IC50 ([21]; read-out: pIC50 (converted)): 3.31 µM
- EC50 [26]: 38.2 µM
- pEC50 [26]: 4.42
- Emax [1]: 90.3%
- Ratio (Rattus norvegicus [27]): 0.91
- Ratio (Rattus norvegicus [28]): 0.79
- EC50 [29]: 27 µM
- pEC50 [29]: 4.6
- Ratio (Rattus norvegicus [30]): 0.91
Compound: O=C(COc1ccc(Br)cc1F)c1ccc(O)c(O)c1
- Ratio (Rattus norvegicus [2]): 0.76
